Experimental data from paper PMC8132106 (Cancer chemotherapy and pharmacology, 2019).
Where two headings read alike, the source gives them in different places. Blank lines part the entries; values can stand above or below the molecule they belong to.

Columns and labels:
AR + TNBC = settings: cited from earlier work
mCRPC = settings: compared to placebo, cited from earlier work
[1] = Noncompartmental analysis of seviteronel plasma PK in patients; format: in vivo, human
[2] = Population PK model of seviteronel; format: in vivo, human; settings: for predicted accumulation: from simulated half-life 17.5 h
Summary of the method: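 Dense and sparse plasma concentrations (sparse from cycle 1 day 14, then every other cycle; LC-MS/MS; BQL excluded) were pooled; fed and fasted first doses counted as separate patients. One-, two- and three-compartment models with first-order or saturable absorption/elimination were tested, with exponential between-subject variability. Covariates tested: sex, body weight, prandial status, dexamethasone. Selection used OFV (−2LL; ΔOFV > 3.84, α = 0.05). Evaluation used a VPC with 200 simulated replicates (5th/50th/95th percentiles) and a split-off trough validation dataset.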

[3] = Previously reported noncompartmental clinical PK of seviteronel; format: in vivo, human; settings: with BID dosing, predicted from half-lives of 6.4 to 9.2 h
[4] = men taking 600 mg QD; cited from earlier work
CYP2C9 = settings: 1uM substrate over 60 min; ref unpublished data on file; cited from earlier work
CYP2C19 = settings: 1uM substrate over 60 min; ref unpublished data on file; cited from earlier work
CYP3A4 = settings: 1μM substrate over 60 min; ref unpublished data on file; cited from earlier work
CYP17 lyase = settings: cited from earlier work
[5] = cited from earlier work
[6] = apparent oral inter-compartmental clearance
[7] = apparent oral total systemic clearance
[8] = apparent oral volume of distribution of the central compartment
[9] = apparent oral volume of distribution of the peripheral compartment
[10] = transit rate between compartments of the transit absorption model

SMILES: CC(=O)O[C@H]1CC[C@@]2(C)C(=CC[C@@H]3[C@@H]2CC[C@]2(C)C(c4cccnc4)=CC[C@@H]32)C1 [abiraterone acetate]
radiographic progression-free survival (rPFS) (AR + TNBC; in combination with prednisone, women with AR + (> 0% by IHC) TNBC): 11.2 weeks

SMILES: CNC(=O)c1ccc(N2C(=S)N(c3ccc(C#N)c(C(F)(F)F)c3)C(=O)C2(C)C)cc1F [enzalutamide]
improvement in overall survival (OS) (mCRPC; post-chemotherapy): 4.8 mo
overall reduction in risk of death (mCRPC; post-chemotherapy): 37%
improvement in overall survival (OS) (mCRPC; pre-chemotherapy): 2.4 mo
overall reduction in risk of death (mCRPC; pre-chemotherapy): 29%
radiographic progression-free survival (rPFS) (AR + TNBC; single-arm, open-label study, women with AR + (≥ 10% by IHC) TNBC): 14.7 weeks

food effect on PK ([1]; Study 001, fasted vs fed): no statistically-significant food effect
half-life longer with 48 h sampling than calculated with 0–24 h sampling ([1]; Study 002): ~ 60%
steady-state AUCTAU higher than first-dose AUCINF ([1]; Study 002, QD dosing): ~ 60%
accumulation at steady-state ([1]; observed plasma concentrations, Fig. 1): ~ 60%
CL/F, bootstrap mean estimate ([2]; 200 replicates): 6.89 L/h
Ka, bootstrap mean estimate ([2]; 200 replicates): 2.47 h⁻¹
Ktr, bootstrap mean estimate ([2]; 200 replicates): 1.98 L/h
Q/F, bootstrap mean estimate ([2]; 200 replicates): 6.99 L/h
V/F, bootstrap mean estimate ([2]; 200 replicates): 99.97 L
Vp/F, bootstrap mean estimate ([2]; 200 replicates): 352.6 L
BSV on CL/F ([2]; after accounting for sex effect): 45%
Q/F, base model estimate [2, 6]: 6.99 L/h
Q/F, final model estimate [2, 6]: 6.99 L/h
CL/F, base model estimate [2, 7]: 7.15 L/h
CL/F, final model estimate [2, 7]: 6.69 L/h
V/F, base model estimate [2, 8]: 69.9 L
V/F, final model estimate [2, 8]: 99.97 L
Vp/F, base model estimate [2, 9]: 369 L
Vp/F, final model estimate [2, 9]: 343.4 L
dCLdSex, final model estimate ([2]; covariate effect on CL/F by Sex): 0.5883
dCLdSex, bootstrap mean estimate ([2]; covariate effect on CL/F by Sex, 200 replicates): 0.559
Between subject variability (%CV; ω) on Ka ([2]; final model): 133%
Between subject variability (%CV; ω) on Ktr ([2]; final model): 94.9%
Between subject variability (%CV; ω) on Q/F ([2]; final model): 51.5%
Between subject variability (%CV; ω) on V/F ([2]; final model): 51.4%
Between subject variability (%CV; ω) on Vp/F ([2]; final model): 35.9%
Ka, base model estimate ([2]; first-order absorption rate): 1.99 h⁻¹
Ka, final model estimate ([2]; first-order absorption rate): 2.49 h⁻¹
BSV on CL/F ([2]; overall, before covariates): 59.6%
Ktr, base model estimate [2, 10]: 1.99 L/h
Ktr, final model estimate [2, 10]: 1.99 L/h
predicted accumulation ([2]; with BID dosing): 164%
predicted accumulation ([2]; with QD dosing): 63%
predicted accumulation to steady-state [3]: 37–68%
SMILES: CC(C)[C@](O)(c1ccc2cc(OC(F)F)c(OC(F)F)cc2c1)c1c[nH]nn1 [seviteronel]
steady-state trough levels with vs without dexamethasone ([1]; dexamethasone 0.5 mg daily co-administration): no statistically significant differences were observed
BSV of V/F ([2]; before sex and body weight were included on CL/F): 62.9%
dCLdWt, final model estimate ([2]; covariate effect on CL/F by body weight): 0.2514
dCLdWt, bootstrap mean estimate ([2]; covariate effect on CL/F by body weight, 200 replicates): 0.3595
Between subject variability (%CV; ω) on CL/F ([2]; final model, sex and body weight on CL/F): 37.4%
CMAX [4]: 4403 ± 1817 ng/mL
loss of substrate (CYP2C9): 100%
loss of substrate (CYP2C19): 100%
loss of substrate (CYP3A4): 57%
selectivity for inhibition of CYP17 lyase versus hydroxylase (CYP17 lyase): tenfold
DLTs ([5]; 450 mg QD): no reported DLTs
time for drug-related adverse events to resolve to baseline ([5]; CRPC men treated with seviteronel): 2–3 weeks
Grade 1 events, 600 mg QD relative to 450 mg QD ([5]; women): five times more
